Assay results pooled from the literature.
BRAF: Serine/threonine-protein kinase B-raf (BRAF, Homo sapiens, UniProt P15056)
BRAF V600E: Serine/threonine-protein kinase B-raf (BRAF, Homo sapiens, UniProt P15056, V600E)

SMILES | target | assay | setting | measurement | result
C=CC(=O)N1CCC[C@@H](n2nc(-c3ccc(Oc4ccccc4)cc3)c3c(N)ncnc32)C1 | BRAF | enzyme activity, inhibitor | 1 µM | inhibition | 51%
COc1ccc2[nH]c3c4[nH]c5ccc(OC)cc5c4c4c(c3c2c1)C(=O)NC4=O | BRAF | binding, competition with immobilised ligand | 1 µM | remaining binding | 86%
CCCCC(=O)Nc1ccc(-c2ccc3ncn(CCC)c(=O)c3c2)cn1 | BRAF | binding, competition with immobilised ligand | 0.5 µM | remaining binding | 97%
CO[C@@H]1[C@H](N(C)C(=O)c2ccccc2)C[C@H]2O[C@]1(C)n1c3ccccc3c3c4c(c5c6ccccc6n2c5c31)C(=O)NC4 | BRAF | enzyme activity, inhibitor | 1 µM | inhibition | 6%
Cc1cc2c(C(N)=O)c(N)n(-c3c(C)ccc(O)c3C)c2nc1C | BRAF | enzyme activity, inhibitor, ADP detection | 3.333 µM | inhibition | 101%
N#Cc1ccc(NC(=O)Nc2ccccc2)cc1 | BRAF V600E | cell-free assay, competition with immobilised ligand | 25 µM | remaining binding | 100%
C[C@H]1CC[C@H](n2c3cnccc3c3cnc(Nc4ccc5c(n4)CCN(C(=O)CO)C5)nc32)CC1 | BRAF V600E | cell-free assay | 1 µM | remaining signal | 82%
C=CC(=O)N1CCC([C@@H]2CCNc3c(C(N)=O)c(-c4ccc(Oc5ccccc5)cc4)nn32)CC1 | BRAF V600E | enzyme activity, inhibitor | 1 µM | inhibition | 0%
Cc1cc(O)c(-c2ccc([C@@H](C)CN(C)C)cc2)c2c1[nH]c(=O)c1sccc12 | BRAF V600E | cell-free assay, inhibitor | 0.1 µM, lysate | inhibition | -5.15%
CC#CC(=O)N1CCC[C@H]1c1nc(-c2ccc(C(=O)Nc3ccccn3)cc2)c2c(N)nccn12 | BRAF V600E | enzyme activity, inhibitor | 1 µM | inhibition | 44%
Cc1ccc(NC(=O)c2ccnc(C(F)(F)F)c2)cc1-c1cc(OCCO)nc(N2CCOCC2)c1 | BRAF | binding, competition with immobilised ligand | 1 µM | remaining binding | 0.4%
C1=C/COCc2cc(ccc2OCCN2CCCC2)Nc2nccc(n2)-c2cccc(c2)COC/1 | BRAF V600E | binding | 0.1 µM | remaining binding | 85%
CN1CCN(C(=O)c2ccc(NC(=O)Nc3ccc(N(C)c4ccnc(Nc5ccc(CS(C)(=O)=O)cc5)n4)cc3)cc2)CC1 | BRAF V600E | binding | 1 µM | remaining binding | 85%
COc1ccc2oc(-c3ccc4nc(N)oc4c3)c/c(=N\c3ccccc3NC(=O)CCN)c2c1 | BRAF | binding | 1 µM | remaining binding | 98%
